ChEMBL document CHEMBL4359814, “A Potent Isoprenylcysteine Carboxylmethyltransferase (ICMT) Inhibitor Improves Survival in Ras-Driven Acute Myeloid Leukemia” (J Med Chem, 2019)
The source made the active and inactive calls. No cut-off for these calls is given here.

Tests used:
[1] = target: Protein-S-isoprenylcysteine O-methyltransferase (Homo sapiens) (UniProt O60725); experiment: Inhibition of recombinant human ICMT expressed in Sf9 insect cell membranes at 50 uM using biotin-farnesyl-L-cysteine as substrate preincubated for 15 mins followed by substrate addition and measured after 30 mins by scintillation counting analysis relative to control
[2] = target: T1, Protein farnesyltransferase (Homo sapiens) (UniProt P49354+P49356); experiment: Inhibition of FTase in human PC3 cells assessed as reduction in HDJ2 farnesylation at 10 uM measured after 24 hrs by Western blot analysis; format: cell-based
Homo sapiens [3] = species: Homo sapiens; experiment: Inhibition of GGTase in human PC3 cells assessed as reduction in Rap1A geranylgeranylation at 10 uM measured after 24 hrs by Western blot analysis; format: cell-based
[4] = Permeability of the compound; format: ADME
Procedure, shortened: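 Parallel artificial membrane assay, expressed as percentage of compound passing through the membrane. Mean±SEM of at least two independent experiments in duplicate.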

Albumin = Albumin (Homo sapiens, UniProt P02768); experiment: Binding affinity to human serum albumin; format: ADME; conditions: for fraction unbound: human, human serum albumin, read-out: PB (converted)
[5] = target: Protein-S-isoprenylcysteine O-methyltransferase (Homo sapiens) (UniProt O60725); experiment: Inhibition of ICMT in human AD293 cells transfected GFP-fused H-Ras assessed as induction of H-Ras mislocalization at 5 uM by laser scanning confocal microscopic analysis; format: cell-based
Procedure, shortened: (§1)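 AD-293 cells were transiently transfected with GFP fusion plasmids of H-Ras, K-Ras4A, K-Ras4B or N-Ras. They were treated overnight with 5 μM compound or DMSO, then imaged live by laser scanning confocal microscopy. Three independent transfections were performed in triplicate.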

HuP-T4 = experiment: Induction of apoptosis in human HUPT4 cells assessed as increase in sub-G0/G1 population at 50 uM measured after 24 hrs by propidium iodide staining based flow cytometry; format: functional, cell-based
[6] = target: Protein-S-isoprenylcysteine O-methyltransferase (Homo sapiens) (UniProt O60725); experiment: Inhibition of ICMT in human PC3 cells assessed as induction of mislocalization of endogenous Ras at 5 uM preincubated for 48 hrs followed by compound washout and subsequent compound addition measured after 72 hrs by Hoechst 33258 staining-based confocal microscopic analysis; format: cell-based
Procedure, shortened: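 PC3 cells were seeded at 2×10^4 on poly-D-lysine coverslips for 24 h in RPMI with 10% FBS. They were treated with compound or DMSO for 120 h, with medium and compound renewed at 48 h. Cells were fixed in 4% PFA, permeabilised with Triton X-100, and stained with anti-Ras and a fluorescent secondary, with Hoechst for nuclei. Imaging used a 60X confocal objective, and membrane Ras signal was quantified.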

[7] = target: Protein-S-isoprenylcysteine O-methyltransferase (Homo sapiens) (UniProt O60725); experiment: Inhibition of ICMT in human AD293 cells transfected GFP-fused K-Ras4B assessed as induction of K-Ras4B mislocalization at 5 uM by laser scanning confocal microscopic analysis; format: cell-based; procedure, shortened: as §1
[8] = target: Tyrosine-protein kinase Fyn (Homo sapiens) (UniProt P06241); experiment: Effect on GFP-fused Fyn (unknown origin) transfected in human AD293 cells assessed as induction of Fyn mislocalization at 5 uM by laser confocal microscopic analysis; format: cell-based
PC-3 [9] = experiment: Induction of autophagy in human PC3 cells assessed as increase in LC3 expression at 25 uM measured after 24 hrs by Western blot analysis; format: functional, cell-based
PC-3 [10] = experiment: Induction of apoptosis in human PC3 cells assessed as increase in cleaved PARP expression at 25 uM measured after 24 hrs by Western blot analysis; format: functional, cell-based
PC-3 [11] = experiment: Induction of apoptosis in human PC3 cells assessed as increase in caspase 3 activity at 25 uM; format: functional, cell-based
[12] = target: Protein-S-isoprenylcysteine O-methyltransferase (Homo sapiens) (UniProt O60725); experiment: Inhibition of ICMT in human AD293 cells transfected GFP-fused K-Ras4A assessed as induction of K-Ras4A mislocalization at 5 uM by laser scanning confocal microscopic analysis; format: cell-based; procedure, shortened: as §1
PANC-1 = experiment: Induction of apoptosis in human PANC1 cells assessed as increase in sub-G0/G1 population at 50 uM measured after 24 hrs by propidium iodide staining based flow cytometry; format: functional, cell-based
[13] = target: Protein-S-isoprenylcysteine O-methyltransferase (Homo sapiens) (UniProt O60725); experiment: Inhibition of ICMT in human AD293 cells transfected GFP-fused N-Ras assessed as induction of N-Ras mislocalization at 5 uM by laser scanning confocal microscopic analysis; format: cell-based; procedure, shortened: as §1
Capan-2 = experiment: Induction of apoptosis in human Capan2 cells assessed as increase in sub-G0/G1 population at 50 uM measured after 24 hrs by propidium iodide staining based flow cytometry; format: functional, cell-based
MIA PaCa-2 = experiment: Induction of apoptosis in human MIAPaCa2 cells assessed as increase in sub-G0/G1 population at 50 uM measured after 24 hrs by propidium iodide staining based flow cytometry; format: functional, cell-based
PK9 = experiment: Induction of apoptosis in human PK9 cells assessed as increase in sub-G0/G1 population at 50 uM measured after 24 hrs by propidium iodide staining based flow cytometry; format: functional, cell-based
[14] = target: T1, Protein farnesyltransferase (Homo sapiens); conditions: 1 uM
Homo sapiens [15] = species: Homo sapiens; experiment: Inhibition of GGTase in human PC3 cells assessed as reduction in Rap1A geranylgeranylation at 1 uM measured after 24 hrs by Western blot analysis; format: cell-based
[16] = […] at 25 mg/kg, ip measured up to 6 hrs by LC-MS/MS analysis; format: ADME, organism-based; conditions: NSG, mouse, plasma
[17] = Drug level in NSG mouse plasma at 25 mg/kg, ip measured after 1 hr by LC-MS/MS analysis; format: ADME, organism-based
Procedure, shortened: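 8-week female mice received a single 25 mg/kg ip dose. Blood was taken by cardiac puncture at set time points (n=3 per point), clotted 30 min at rt and centrifuged. Serum was extracted with cold acetonitrile, filtered, and analysed by LC-MS/MS on a C18 column using positive ESI and MRM transition 423.50 > 289.05.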

[18] = Drug level in NSG mouse plasma xenografted with human HL60 cells at 25 mg/kg, ip administered 5 days a week followed by 2 days interval for 15 days measured 2 hrs post-last dose by LC-MS/MS analysis; format: ADME, organism-based
CAAX prenyl protease 2 = target: T2, CAAX prenyl protease 2 (Homo sapiens, UniProt Q9Y256); experiment: Inhibition of Rce1 in human PC3 cells at 10 uM using KSKTKC(f)VI as substrate measured after 24 hrs by LC-MS/MS analysis; format: cell-based
T2 sequence (Q9Y256 whole entry): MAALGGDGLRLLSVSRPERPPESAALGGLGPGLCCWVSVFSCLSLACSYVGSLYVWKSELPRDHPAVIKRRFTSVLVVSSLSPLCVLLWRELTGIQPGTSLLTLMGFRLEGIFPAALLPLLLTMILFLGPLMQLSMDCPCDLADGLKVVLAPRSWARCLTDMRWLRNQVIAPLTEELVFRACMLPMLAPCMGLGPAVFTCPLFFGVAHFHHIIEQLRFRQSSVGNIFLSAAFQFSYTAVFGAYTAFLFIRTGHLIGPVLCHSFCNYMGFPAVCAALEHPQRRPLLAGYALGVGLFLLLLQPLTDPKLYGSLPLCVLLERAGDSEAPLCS
Procedure, shortened: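 PC-3 cells were incubated ±10 μM compound for 24 h and homogenised in 100 mM HEPES pH 7.5, 5 mM MgCl2, 0.5% NP-40. Homogenate, 0.2 mg, was reacted with 250 μM KSKTKC(f)VI for 60 min at 37 °C. Reactions were stopped with ice-cold acetonitrile, and the M+2/2 ion was followed by HPLC-MS/MS.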

Protein-S-isoprenylcysteine O-methyltransferase (Homo sapiens), sequence (O60725 whole entry, the tested form may be a part): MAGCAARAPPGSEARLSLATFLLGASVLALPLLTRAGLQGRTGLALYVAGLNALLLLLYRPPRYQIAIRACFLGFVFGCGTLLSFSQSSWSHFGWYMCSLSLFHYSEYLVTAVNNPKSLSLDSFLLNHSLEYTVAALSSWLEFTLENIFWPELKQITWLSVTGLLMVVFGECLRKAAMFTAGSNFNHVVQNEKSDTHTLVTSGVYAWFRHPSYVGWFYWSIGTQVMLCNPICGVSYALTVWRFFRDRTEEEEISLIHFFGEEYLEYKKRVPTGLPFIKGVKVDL
Albumin, sequence (P02768 whole entry, the tested form may be a part): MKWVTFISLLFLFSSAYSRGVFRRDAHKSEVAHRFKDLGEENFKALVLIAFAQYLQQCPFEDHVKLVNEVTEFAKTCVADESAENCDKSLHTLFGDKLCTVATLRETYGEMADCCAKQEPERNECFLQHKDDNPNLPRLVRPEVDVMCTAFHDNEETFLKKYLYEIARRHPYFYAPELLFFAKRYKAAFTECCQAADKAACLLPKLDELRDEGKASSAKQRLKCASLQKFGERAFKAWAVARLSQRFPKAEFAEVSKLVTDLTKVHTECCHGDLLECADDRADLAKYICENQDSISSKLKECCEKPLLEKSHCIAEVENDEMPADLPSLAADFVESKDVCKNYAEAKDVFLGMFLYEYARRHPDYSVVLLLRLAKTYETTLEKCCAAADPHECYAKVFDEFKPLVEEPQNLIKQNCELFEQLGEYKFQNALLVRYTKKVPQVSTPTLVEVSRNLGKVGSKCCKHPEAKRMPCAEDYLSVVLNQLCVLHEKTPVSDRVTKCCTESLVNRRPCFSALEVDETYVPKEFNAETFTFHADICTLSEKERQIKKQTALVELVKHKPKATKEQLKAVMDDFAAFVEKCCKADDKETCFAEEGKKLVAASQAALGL
Tyrosine-protein kinase Fyn (Homo sapiens), sequence (P06241 2-537 limits assumed): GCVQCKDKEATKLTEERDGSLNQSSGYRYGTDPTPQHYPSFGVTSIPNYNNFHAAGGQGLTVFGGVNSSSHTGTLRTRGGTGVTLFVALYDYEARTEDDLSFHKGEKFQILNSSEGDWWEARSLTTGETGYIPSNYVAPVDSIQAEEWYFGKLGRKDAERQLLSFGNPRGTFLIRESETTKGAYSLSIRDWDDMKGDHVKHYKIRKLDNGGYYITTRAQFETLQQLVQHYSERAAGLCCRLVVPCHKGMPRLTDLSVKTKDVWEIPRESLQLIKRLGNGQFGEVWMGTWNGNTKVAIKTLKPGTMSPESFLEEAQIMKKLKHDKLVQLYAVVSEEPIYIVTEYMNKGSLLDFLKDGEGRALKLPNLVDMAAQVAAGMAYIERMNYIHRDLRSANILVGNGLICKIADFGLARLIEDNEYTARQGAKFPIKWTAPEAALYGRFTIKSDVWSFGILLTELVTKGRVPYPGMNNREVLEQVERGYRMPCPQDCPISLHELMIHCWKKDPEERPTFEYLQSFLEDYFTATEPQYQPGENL

Work on `CCCCCCCCN(CCS(=O)(=O)N(C)c1ccccc1)CCS(=O)(=O)N(C)c1ccccc1` yielded an inhibition [1] of 12%.

In the case of `COC(=O)[C@H](CC(C)C)NC(=O)c1ccc(NC[C@@H](N)CS)cc1-c1cccc2ccccc12`, the inhibition [2] is reported as “inactive” and the inhibition (Homo sapiens [3]) is reported as “Active”.

`CCCCCCCCN(CCC(=O)Nc1ccccc1)CCC(=O)NC1CCCCC1` showed a permeability [4] of 50%, a Kd (Albumin) of 3 µM and a fraction unbound (Albumin) of 0.005.

For `CCOCCOCCN(CCC(=O)Nc1ccccc1)CCC(=O)Nc1ccccc1`, the inhibition [1] was 15%.

With `CCCCCCCCn1cc(CC(N)=O)c2cc(-c3cccc(C)c3)ccc21` the inhibition [5] was “Active”, the Activity (HuP-T4) was “Active” and the inhibition [6] was “Active”. The inhibition [7] was “Active”, the Activity [8] was “inactive” and the Activity (PC-3 [9]) was “Active”. The Activity (PC-3 [10]) was “Active”, the Activity (PC-3 [11]) was “Active” and the inhibition [12] was “Active”. For the same molecule, the Activity (PANC-1) was “Active”, the inhibition [13] was “Active” and the Activity (Capan-2) was “Active”. The Activity (MIA PaCa-2) was “Active” and the Activity (PK9) was “Active”.

`CCCCCCCCN(CCC(=O)Nc1ccccc1)CCS(=O)(=O)N(C)c1ccccc1` showed an inhibition [1] of 10%.

With `NC(=O)N1CCC(CC(=O)N2CCC([C@H]3c4ncc(Br)cc4CCc4cc(Cl)cc(Br)c43)CC2)CC1` the inhibition [14] was “Active” and the inhibition (Homo sapiens [15]) was “inactive”.

In the case of `CCCCCCCCN(CCC(=O)Nc1ccccc1)CCC(=O)Nc1ccccc1`, the concentration at 6 h [16] is reported as 480 nM, the inhibition [2] is reported as “inactive” and the concentration at 1 h [17] is reported as 1700 nM. For the same molecule, the Activity [8] was “inactive”, the concentration at 2 h [18] was 736 nM and the permeability [4] was 68%. The Kd (Albumin) was 28 µM, the fraction unbound (Albumin) was 0.046 and the “inhibition (INH)” value (CAAX prenyl protease 2) was “Not Active”.

`CCCCCCCCN(CCC(=O)Nc1ccccc1)CCC(=O)Nc1ccc(F)cc1` showed a permeability [4] of 54%, a Kd (Albumin) of 7.8 µM and a fraction unbound (Albumin) of 0.013.

With `CCCCCCCCN(CCS(=O)(=O)Nc1ccccc1)CCS(=O)(=O)Nc1ccccc1` the inhibition [1] was 34%.

`CCCCCCCCN(CCC(=O)Nc1ccccc1)CCS(=O)(=O)Nc1ccccc1` gave an inhibition [1] of 22%.
